Here are results for one sequence from ChEMBL document CHEMBL1240382, “Elucidation of the pharmacokinetic/pharmacodynamic determinant of colistin activity against Pseudomonas aeruginosa in murine thigh and lung infection models” (Antimicrob Agents Chemother, 2010).

Common to all, as to format: ADME, organism-based
Common to all, as to details: in vivo

In data set [1] the test system is Mus musculus. As to the kind of experiment: Half life in Pseudomonas aeruginosa infected neutropenic Swiss mouse at 40 mg/kg, sc. Further details: dose 40 mg/kg, route subcutaneous. A digest of the protocol:
(§1)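 Single s.c. colistin (sulfate) dose (5, 10, 20 or 40 mg/kg) in neutropenic thigh-infected mice; central-vein blood at 6–8 times over 10 h, 4 mice per time; plasma colistin by HPLC (0.10–4.00 mg/liter calibration). Unbound levels from concentration-dependent fu (equilibrium dialysis, pH 7.4 phosphate buffer, 21 h, 37°C); parameters by noncompartmental analysis.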

The test system of data set [2] is Mus musculus. Kind of data set: Tmax in Pseudomonas aeruginosa infected neutropenic Swiss mouse at 5 mg/kg, sc. Further details: dose 5 mg/kg, route subcutaneous. An outline of the steps: as §1
The test system of data set [3] is Mus musculus. As to the kind of experiment: Cmax in Pseudomonas aeruginosa infected neutropenic Swiss mouse at 10 mg/kg, sc. Details: dose 10 mg/kg, route subcutaneous. A digest of the protocol: as §1
For data set [4], the system named is Mus musculus. Kind of data set: Tmax in Pseudomonas aeruginosa infected neutropenic Swiss mouse at 20 mg/kg, sc. Further details: dose 20 mg/kg, route subcutaneous. An outline of the steps: as §1
For data set [5], the system named is Mus musculus. As to the kind of experiment: Apparent volume of distribution to bioavailability in Pseudomonas aeruginosa infected neutropenic Swiss mouse at 5 mg/kg, sc. An outline of the steps: as §1
The subject of data set [6] is Mus musculus. As to the kind of experiment: Cmax in Pseudomonas aeruginosa infected neutropenic Swiss mouse at 20 mg/kg, sc. Details: dose 20 mg/kg, route subcutaneous. An outline of the steps: as §1
The test system of data set [7] is Mus musculus. As to the kind of experiment: Apparent volume of distribution to bioavailability in Pseudomonas aeruginosa infected neutropenic Swiss mouse at 40 mg/kg, sc. An outline of the steps:
as §1

Data set [8] concerns Mus musculus. As to the kind of experiment: Cmax in Pseudomonas aeruginosa infected neutropenic Swiss mouse at 40 mg/kg, sc. Details: dose 40 mg/kg, route subcutaneous. A digest of the protocol: as §1
The subject of data set [9] is Mus musculus. As to the kind of experiment: Half life in Pseudomonas aeruginosa infected neutropenic Swiss mouse at 20 mg/kg, sc. Details: dose 20 mg/kg, route subcutaneous. An outline of the steps:
as §1

Data set [10] deals with Mus musculus. As to the kind of experiment: Tmax in Pseudomonas aeruginosa infected neutropenic Swiss mouse at 40 mg/kg, sc. Further details: dose 40 mg/kg, route subcutaneous. An outline of the steps:
as §1

Data set [11] relates to Mus musculus. Kind of data set: Tmax in Pseudomonas aeruginosa infected neutropenic Swiss mouse at 10 mg/kg, sc. Further details: dose 10 mg/kg, route subcutaneous. An outline of the steps: as §1
Data set [12] concerns Mus musculus. As to the kind of experiment: Cmax in Pseudomonas aeruginosa infected neutropenic Swiss mouse at 5 mg/kg, sc. Further details: dose 5 mg/kg, route subcutaneous. A digest of the protocol:
as §1

Data set [13] concerns Mus musculus. As to the kind of experiment: Apparent volume of distribution to bioavailability in Pseudomonas aeruginosa infected neutropenic Swiss mouse at 10 mg/kg, sc. An outline of the steps: as §1
For data set [14], the system named is Mus musculus. Kind of data set: Half life in Pseudomonas aeruginosa infected neutropenic Swiss mouse at 5 mg/kg, sc. Further details: dose 5 mg/kg, route subcutaneous. An outline of the steps:
as §1

Data set [15] deals with Mus musculus. Kind of data set: Apparent volume of distribution to bioavailability in Pseudomonas aeruginosa infected neutropenic Swiss mouse at 20 mg/kg, sc. An outline of the steps:
as §1

Data set [16] has as its system Mus musculus. Kind of data set: Half life in Pseudomonas aeruginosa infected neutropenic Swiss mouse at 10 mg/kg, sc. Further details: dose 10 mg/kg, route subcutaneous. An outline of the steps:
as §1

Consider COLISTIMETHATE SODIUM, for which the t1/2 came out at 1.39 h in the data set with Mus musculus [1], 1.34 h in the data set on Mus musculus [9], 0.298 h in the data set on Mus musculus [14] and 1.14 h in the data set on Mus musculus [16]. For the same sequence, the Tmax in the data set on Mus musculus [2] is 1 h; in the data set with Mus musculus [4] it was 2 h; with Mus musculus [10], 2 h; with Mus musculus [11] it was 0.5 h. Further, the peak concentration (Cmax) with Mus musculus [3] came to 1440 ng/mL; with Mus musculus [6] it was 3290 ng/mL; in the data set on Mus musculus [8], 8890 ng/mL; with Mus musculus [12], 310 ng/mL. Besides, the Vc/F with Mus musculus [5] came to 10.1 L/kg; in the data set on Mus musculus [7], 3.27 L/kg; with Mus musculus [13], 4.63 L/kg; in the data set with Mus musculus [15], 4.88 L/kg.
